Source: ChEMBL document CHEMBL1126194, “Synthesis and functional evaluation of a peptide derivative of 1-beta-D-arabinofuranosylcytosine” (J Med Chem, 1992)

Columns and labels:
[1] = tested on: L1210; experiment: Inhibition of L1210 lymphoid leukemia cells 48 hr after administration (length of preincubation=0 hr); format: functional, cell-based; details: Mus musculus
Outline: (§1)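 L1210 cells (2×10^4/well) exposed continuously to serially diluted compound in Fischer's medium with 10% horse serum for up to 72 h. Viable cells were counted by Trypan blue exclusion at 24, 48 and 72 h. IC50 is the concentration giving 50% growth inhibition, estimated from response curves of three separate experiments.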

[2] = tested on: L1210; experiment: Inhibition of L1210 lymphoid leukemia cells 72 hr after administration (length of preincubation=0 hr); format: functional, cell-based; details: Mus musculus; outline: as §1
[3] = Half life in human plasma; format: ADME
Outline: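 Compound ([…]) incubated in 1 mL fresh human plasma at 37 °C against a buffer reference; hydrolysis followed by change in absorption at 325 nm (ϵ 1.55). Initial concentration about 2 × 10^-4 M; apparent first-order kinetics, with the pseudo-first-order rate constant given by k = 0.693/t1/2.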

[4] = tested on: L1210; experiment: Inhibition of L1210 lymphoid leukemia cells 24 hr after administration (length of preincubation=0 hr); format: functional, cell-based; details: Mus musculus; outline: as §1

| Compound | IC50 [1] [nM] | IC50 [2] [nM] | half-life [3] [h] | IC50 [4] [nM] |
| --- | --- | --- | --- | --- |
| CC(C)C[C@H](NC(=O)[C@H](N)C(C)C)C(=O)N[C@@H](CCCCN)C(=O)N(C)c1ccn([C@@H]2O[C@H](CO)[C@@H](O)[C@@H]2O)c(=O)n1.N=C(N)c1ccc(CS(=O)(=O)F)cc1 | 5 | 10 | 5.5 | 1000 |
| Nc1ccn([C@@H]2O[C@H](CO)[C@@H](O)[C@@H]2O)c(=O)n1 [CYTARABINE] | 10 | 10 |  | 100 |
